According to ChEMBL document CHEMBL1157054, “Design, synthesis and biological evaluation of indane-2-arylhydrazinylmethylene-1,3-diones and indol-2-aryldiazenylmethylene-3-ones as beta-amyloid aggregation inhibitors” (Eur J Med Chem, 2010):
Calls of active or inactive are those of the source. The calls are words filed in the database; no cut-off is given here.

test: Inhibition of amyloid beta (1 to 40) aggregation assessed as inhibition of fibril formation at 100 uM by thioflavin T fluorescent dye assay
Outline: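 Aβ1-40 (HFIP-treated, lyophilized) at 30 µM in PBS (0.01 M, NaCl 0.1 M, pH 7.4) with 2% HFIP and 10% DMSO, test compound 100 µM; triplicate incubations, 2 h at 25 °C. Sample mixed with 25 µM ThT in 0.025 M phosphate pH 6.0; fluorescence ex 440/em 485 nm. Percent inhibition = 100 − [(Fi − Fb)/F0]×100, blank-corrected against free Aβ aggregation.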

Row | inhibition | Compound
1 | 49% | O=C1C(=CNNc2ccccc2)C(=O)c2ccccc21
2 | 23% | O=C1C(=C/N=N/c2ccc(Cl)c(Cl)c2)Nc2ccc(Br)cc21
3 | 20% | O=C1C(=C/N=N/c2ccc(Cl)cc2)Nc2ccc(Br)cc21
4 | 44% | Cc1ccc(NNC=C2C(=O)c3ccccc3C2=O)cc1
5 | 38% | O=c1c(=NNc2ccc(Cl)cc2)c(=O)c2ccccc12
6 | 33% | O=C1C(=C/N=N/c2ccc(Cl)cc2)Nc2ccccc21
7 | 44% | O=C1CCC(=O)C1=CNNc1ccc(Cl)cc1

test: Inhibition of amyloid beta (1 to 40) aggregation assessed as inhibition of protofibril formation after 3 days
Outline: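 Aβ1-40 (30 µM) with compound at 50 µM in 0.217 M phosphate buffer pH 8.0, 10% ethanol, incubated at 37 °C up to 7 days; aliquots taken at time points, applied to carbon-coated grids, negatively stained with 2% uranyl acetate, imaged by TEM at 60 kV, 60,000-fold magnification; qualitative fibril/protofibril assessment.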

Row | inhibition | Compound
8 | Active | CC(C)c1ccc(/N=N/C=C2Nc3ccccc3C2=O)cc1

test: Inhibition of amyloid beta (1 to 40) aggregation assessed as inhibition of fibril formation by thioflavin T fluorescent dye assay
Outline: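 ThT fluorimetric assay on HFIP-pretreated Aβ1-40, 30 µM in PBS pH 7.4 containing 2% HFIP and 10% DMSO, incubated 2 h at 25 °C. Fluorescence read after mixing with 25 µM ThT (phosphate pH 6.0), ex 440/em 485 nm, blank-corrected vs inhibitor-free aggregation. IC50 from 5-7 concentrations tested in triplicate, three independent experiments.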

Row | IC50 | Compound
9 | 23 µM | COc1ccc2[nH]cc(/C=N\Nc3ccc(Cl)cc3)c2c1
10 | 32 µM | O=C1C(=CNNc2ccccc2Cl)C(=O)c2ccccc21
11 | 23 µM | O=C1C(=CNNc2ccc(Cl)cc2)C(=O)c2ccccc21
12 | 2.5 µM | O=C1C(=C/N=N/c2cccc(Cl)c2)Nc2ccccc21
13 | 18 µM | CC(C)c1ccc(NNC=C2C(=O)c3ccccc3C2=O)cc1
14 | 4.4 µM | O=C1C(=C/N=N/c2cccc(Cl)c2)Nc2ccc(Br)cc21
15 | 18 µM | O=C1C(=CNNc2cccc(Cl)c2)C(=O)c2ccccc21

Second part, the compound before the results:

Row | Compound | IC50
16 | O=C1C(=C/N=N/c2ccccc2)Nc2ccccc21 | 8.8 µM
17 | Cc1ccc(/N=N/C=C2Nc3ccccc3C2=O)cc1 | 3.6 µM
18 | Cc1ccc(/N=N/C=C2Nc3ccc(Br)cc3C2=O)cc1 | 51 µM
19 | O=c1c(O)c(-c2ccc(O)c(O)c2)oc2cc(O)cc(O)c12 [QUERCETIN] | 0.8 µM
20 | CC(C)c1ccc(/N=N/C=C2Nc3ccc(Br)cc3C2=O)cc1 | 23 µM
21 | CC(C)c1ccc(/N=N/C=C2Nc3ccccc3C2=O)cc1 | 1.4 µM
22 | O=C1C(=C/N=N/c2ccccc2Cl)Nc2ccc(Br)cc21 | 7.8 µM
23 | O=C1C(=C/N=N/c2ccccc2)Nc2ccc(Br)cc21 | 35 µM
24 | O=C1C(=C/N=N/c2ccccc2Cl)Nc2ccccc21 | 13 µM
